The source made the active and inactive calls. The calls are words filed in the database; no cut-off is given here.
Columns and labels:
[1] = molecular target: T1, Isocitrate dehydrogenase [NADP] cytoplasmic (Homo sapiens, UniProt O75874, R132H); experiment: Binding affinity to human recombinant IDH1 R132H mutant expressed in Escherichia coli BL21(DE3) pLysS cells assessed as dissociation constant by non-denaturing mass spectroscopic analysis
[2] = molecular target: T1, Isocitrate dehydrogenase [NADP] cytoplasmic; experiment: Inhibition of recombinant IDH1 R132H mutant (unknown origin) expressed in Escherichia coli BL21(DE3) pLysS cells using 2OG as substrate assessed as 2OG conversion to 2HG incubated for 60 mins in presence of NADPH by spectrophotometric analysis
[3] = Selectivity index, ratio of IC50 for recombinant wildtype IDH1 expressed in Escherichia coli BL21(DE3) pLysS cells to IC50 for recombinant IDH1 R132H mutant (unknown origin) expressed in Escherichia coli BL21(DE3) pLysS cells
[4] = molecular target: T2, Isocitrate dehydrogenase [NADP] cytoplasmic (Homo sapiens, UniProt O75874); conditions: dose 3-100 µM
T2 sequence (O75874 whole entry): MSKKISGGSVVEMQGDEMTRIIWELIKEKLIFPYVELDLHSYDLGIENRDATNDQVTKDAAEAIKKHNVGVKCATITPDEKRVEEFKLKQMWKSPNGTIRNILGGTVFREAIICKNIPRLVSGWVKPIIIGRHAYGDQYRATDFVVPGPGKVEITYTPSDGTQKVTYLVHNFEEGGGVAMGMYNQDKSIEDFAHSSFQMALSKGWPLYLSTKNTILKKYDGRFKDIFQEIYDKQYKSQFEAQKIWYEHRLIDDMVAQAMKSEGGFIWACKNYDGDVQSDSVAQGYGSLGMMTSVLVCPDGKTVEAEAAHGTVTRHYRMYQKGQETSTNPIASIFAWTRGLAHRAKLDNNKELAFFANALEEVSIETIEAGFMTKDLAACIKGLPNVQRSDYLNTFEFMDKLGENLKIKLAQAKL

[5] = test system: Isocitrate dehydrogenase [NADP] cytoplasmic (Homo sapiens), O75874 [R132H]; conditions: dose 3-100 µM
Isocitrate dehydrogenase [NADP] cytoplasmic (Homo sapiens), O75874 [R132H], sequence (O75874 whole entry R132H): as the sequence (O75874 whole entry) above, with R132H counted along it

[6] = test system: Isocitrate dehydrogenase [NADP] cytoplasmic (Homo sapiens), O75874 [R132H]; conditions: dose 42.0 µM
[7] = molecular target: T2, Isocitrate dehydrogenase [NADP] cytoplasmic; experiment: Binding affinity to human recombinant IDH1 expressed in Escherichia coli BL21(DE3) pLysS cells assessed as dissociation constant by non-denaturing mass spectroscopic analysis
[8] = molecular target: T2, Isocitrate dehydrogenase [NADP] cytoplasmic; experiment: Binding affinity to recombinant wildtype IDH1 (unknown origin) expressed in Escherichia coli BL21(DE3) pLysS cells incubated in presence of MgCl2 by NMR analysis
[9] = test system: Isocitrate dehydrogenase [NADP] cytoplasmic (Homo sapiens), O75874 [R132H]; experiment: Binding affinity to recombinant IDH1 R132H mutant (unknown origin) expressed in Escherichia coli BL21(DE3) pLysS cells incubated in presence of MgCl2 by NMR analysis
[10] = molecular target: T2, Isocitrate dehydrogenase [NADP] cytoplasmic; experiment: Binding affinity to recombinant IDH1 (unknown origin) expressed in Escherichia coli BL21(DE3) pLysS cells incubated in presence of MgCl2 by ITC assay
How it was run: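 Homodimeric wt IDH1 in 50 mM tris–HCl, pH 7.5; cell 40 μM protein (4% v/v DMSO), titrant 200 or 400 μM compound (2% or 4% DMSO). 25 °C, stirring 750 rpm, 19 injections (0.4 μL then 18 × 2.0 μL, 150 s apart); thermodynamic parameters fitted from the heats.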

[11] = test system: Isocitrate dehydrogenase [NADP] cytoplasmic (Homo sapiens), O75874 [R132H]; experiment: Binding affinity to recombinant IDH1 R132H mutant (unknown origin) expressed in Escherichia coli BL21(DE3) pLysS cells incubated in presence of MgCl2 by ITC assay
How it was run: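 IDH1 R132H homodimer in 50 mM tris–HCl, pH 7.5; 40 μM protein in cell (4% v/v DMSO) titrated at 25 °C with 200 or 400 μM compound (2% or 4% DMSO), 19 injections (0.4 μL, then 2.0 μL × 18, 150 s spacing), 750 rpm; thermodynamic parameters from fitted isotherm.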

T1 sequence (O75874 2-414 R132H limits assumed): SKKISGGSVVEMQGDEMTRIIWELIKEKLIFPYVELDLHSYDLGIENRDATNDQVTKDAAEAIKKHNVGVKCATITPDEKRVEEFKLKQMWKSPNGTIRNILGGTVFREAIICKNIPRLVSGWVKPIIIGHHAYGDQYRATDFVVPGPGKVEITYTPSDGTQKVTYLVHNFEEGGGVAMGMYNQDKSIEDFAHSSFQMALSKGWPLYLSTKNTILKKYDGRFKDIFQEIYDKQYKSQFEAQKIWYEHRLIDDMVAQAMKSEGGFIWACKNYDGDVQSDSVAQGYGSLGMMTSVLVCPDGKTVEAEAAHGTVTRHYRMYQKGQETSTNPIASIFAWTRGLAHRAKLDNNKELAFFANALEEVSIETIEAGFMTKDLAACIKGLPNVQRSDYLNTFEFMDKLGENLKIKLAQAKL

For `Cc1ccccc1C(C(=O)NC1CCCCC1)N(C(=O)Cn1ccnc1C)c1cccc(F)c1` (stereo not drawn), the Kd [1] was 98 µM.

With `Cc1ccccc1C(C(=O)NC1CCCCC1)N(C(=O)Cn1cnc2ccccc21)c1cccc(F)c1` (stereo not drawn) the IC50 [2] was 0.073 µM, the Ratio IC50 [3] was > 556 and the ΔTm [4] was 8.1 °C. The ΔTm [5] was 6.6 °C.

For `CC(=O)N1CCN(Cc2ccc([C@H](C)Nc3nccc(N4C(=O)OC[C@@H]4C(C)C)n3)cc2)CC1`, the ΔTm [5] was 11.7 °C and the ΔTm [6] was 11.2 °C.

With `COc1c(C)cc(NC(=O)c2nn(Cc3ccc(F)cc3)c3c2CN(C(=O)c2ccc[nH]2)C[C@]3(C)C(N)=O)cc1C` the Kd [7] was 24 µM, the Kd [1] was 23 µM and the Activity [8] was “Active”. For the same molecule, the Activity [9] was “Active”, the Activity [10] was “Active” and the Activity [11] was “Active”.

— ChEMBL document CHEMBL5352499, “Differentiating Inhibition Selectivity and Binding Affinity of Isocitrate Dehydrogenase 1 Variant Inhibitors” (J Med Chem, 2023)
